# Assay results published in ChEMBL document CHEMBL1131122, “Synthesis and biological activity of certain 4'-thio-D-arabinofuranosylpurine nucleosides” (J Med Chem, 1998).
# Key:
# Type in all cases: functional, cell-based
# Conditions in all cases: Homo sapiens
# [1] = test system: DLD-1; test: Compound was evaluated for cytotoxicity against DLD-1(colon) cell line
# [2] = test system: SNB-7; test: Compound was evaluated for cytotoxicity against SNB-7 (CNS) cell line
# [3] = test system: CCRF-CEM; test: Compound was evaluated for cytotoxicity against CCRF-CEM (leukemia) cell line
# How it was run: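 Human leukemia CEM cells grown in culture and exposed to the nucleosides. In one set of runs the adenosine deaminase inhibitor 2′-deoxycoformycin was also present during the incubation.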
# [4] = test system: SK-MEL-28; test: Compound was evaluated for cytotoxicity against SK-MEL-28 (melanoma) cell line
# [5] = test system: CAKI-1; test: Compound was evaluated for cytotoxicity against CAKI-1(renal) cell line
# [6] = test system: NCI-H23; test: Compound was evaluated for cytotoxicity against NCI-H23 (lung) cell line
SMILES,IC50 [1] [µM],IC50 [2] [µM],IC50 [3] [µM],IC50 [4] [µM],IC50 [5] [µM],IC50 [6] [µM]
Nc1nc(N)c2ncn(C3SC(CO)C(O)C3O)c2n1 (centres undefined),> 25,1,0.34,0.34,20,> 25
Nc1nc(F)nc2c1ncn2[C@H]1S[C@H](CO)[C@@H](O)[C@@H]1O,> 100,> 100,> 130,> 100,20,> 100
Nc1nc(F)nc2c1ncn2[C@@H]1S[C@H](CO)[C@@H](O)[C@@H]1O,> 90,> 90,30,> 90,10,> 90
Nc1nc(O)c2ncn(C3SC(CO)C(O)C3O)c2n1 (centres undefined),> 20,1.1,0.57,1.1,14,> 20
